This is a sample that favours compounds with a hit; in the whole collection about 3.9% have one here.
OX1R antag-1: human HCRTR1 antagonism | O43613 | CHO/OX1R cells, Fluo-8 calcium fluorescence, orexin A | inhibition, % at 5 µM | 330,000 tested, 0.43% active | AID 434989;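 active means inhibition above its plate's threshold, mean inhibition of all tested compounds on the plate plus 3 SD, cut at about 37% in these data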;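 further: 0% = orexin A challenge wells and 100% = SB-334867-A antagonist wells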
Target sequence (O43613 whole entry, looked up): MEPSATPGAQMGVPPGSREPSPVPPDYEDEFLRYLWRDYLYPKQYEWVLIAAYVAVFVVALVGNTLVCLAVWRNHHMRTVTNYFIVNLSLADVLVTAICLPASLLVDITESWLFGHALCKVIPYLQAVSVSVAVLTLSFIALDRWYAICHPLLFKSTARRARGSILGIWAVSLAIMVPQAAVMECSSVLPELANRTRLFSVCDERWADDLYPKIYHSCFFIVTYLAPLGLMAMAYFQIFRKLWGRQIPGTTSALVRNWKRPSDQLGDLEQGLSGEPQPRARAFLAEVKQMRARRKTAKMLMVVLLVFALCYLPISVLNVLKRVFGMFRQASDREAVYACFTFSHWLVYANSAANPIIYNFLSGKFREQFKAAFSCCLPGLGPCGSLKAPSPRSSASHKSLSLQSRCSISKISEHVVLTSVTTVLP
TAAR1 ag: human TAAR1 agonism; Q96RJ0; CHO RD-HGA16 TAAR1, Fluo-8 calcium fluorescence; vehicle wells 0%, saturating PEA agonist 100%; activation, % at 3 µM; 360,000 tested, 0.99% active; AID 624467;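 active means activation above the mean activation of all test compounds in the run plus 3 SD, cut at about 38% in these data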
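Benchmarks: low control DMSO, high control PEA (EC100); System: CHO RD-HGA16 cells carrying human TAAR1 plus Gα16; Detection: Fluo-8 fluorescence, 5 s baseline then 140 s kinetic read; Schedule: 17-24 h plating, Fluo-8 75 min 37 °C, 30 min RT; Read-out basis: % activation from peak over basal fluorescence ratio, DMSO-to-PEA scaled.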
CHO parental Ca: counter-screen: ATP calcium response change in parental CHO cells; parental CHO-K1, ATP-induced calcium, Fluo-8 fluorescence; inhibition, % at 5.6 µM; 330,000 tested, 0.63% active; AID 463079;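 active means inhibition above that plate's mean sample inhibition plus 3 SD, cut at about 26% in these data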;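 further: 0% = ATP-challenged DMSO wells and 100% = DMSO wells without ATP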
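Measured by: calcium-sensitive Fluo-8 fluorescence / Test system: CHO parental line / Controls: ATP-challenged DMSO wells low, unchallenged DMSO wells high / Measure: % inhibition / Compound: single nominal dose of 5.6 µM per compound / Replicates: single well per compound, no replicates / Reagent: ATP as calcium-mobilizing challenge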
OX1R antag-2: OX1R (human) antagonism | AID 485270 | 330,000 tested, 1.8% active | inhibition, % at 6.6 µM | OX1R-expressing cells, FRET antagonist read-out; in the data active means inhibition mostly above about 38%, no sharp cut-off; inactive means mostly below about 40%;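 further: 0% = agonist challenge alone and 100% = reference antagonist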
TAAR1 antag: antagonists of human TAAR1 | Q96RJ0 | CHO RD-HGA16 TAAR1, Fluo-8 calcium fluorescence, antagonist | inhibition, % at 3 µM | 360,000 tested, 1.5% active;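 active means inhibition above a per-plate cutoff, the mean inhibition of test compounds on that plate plus 3 SD, cut at about 49% in these data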;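 further: 0% = DMSO plus EC80 beta-PEA response and 100% = DMSO alone without agonist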
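System: CHO RD-HGA16 cells bearing hTAAR1. Reagent: EC80 β-phenethylamine stimulus. Schedule: seeding 17-24 h prior, 75-min 37 °C, 30-min RT dye loading. Signal: Fluo-8 intracellular calcium dye fluorescence, real-time kinetic reads. Read-out: % inhibition from peak post-agonist over basal fluorescence ratio. Benchmarks: vehicle wells and EC80 agonist wells. Replicates: n of 1.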
The depositor's hits bear a star; . = no result shown.

SMILES | OX1R antag-1 | TAAR1 ag | CHO parental Ca | OX1R antag-2 | TAAR1 antag
COc1ccc(Oc2c(Cl)cnn(-c3ccc(Cl)c(Cl)c3)c2=O)cc1 | 14 | 1 | 52* | 12 | 10
Cc1cccc(N(CC(=O)NCCSc2ccccn2)S(=O)(=O)c2ccccc2)c1 | -34 | 9 | -29 | 57 | 36
CC1(Cc2cccc(C(F)(F)F)c2)C(=O)Nc2ccc(-c3ccc(F)c(Cl)c3)cc21 (stereo not given) | . | 4 | . | . | -28
Cc1cc(C)c(C#N)c(SCc2ccccc2)n1 | -14 | 0 | -1 | 21 | -27
O=[N+]([O-])c1cc(-c2ncccn2)cs1 | 4 | 2 | -1 | 51* | -14
O=C(Nc1ccc(N2CCOCC2)c(Cl)c1)c1ccc(Br)o1 | 15 | 18 | 1 | 16 | 60*
O=C1/C(=C/c2ccc(N3CCOCC3)o2)SC(=Nc2ccccc2)N1CCc1c[nH]c2ccccc12 | 75* | . | 92* | 1 | .
COC(=O)[C@]12C[C@H](CC(=O)N3CCCCC3)C(=O)N(Cc3ccccc3)C1=C[C@H](C(C)(C)C)O[C@@H]2C | . | -1 | . | . | -11
C=CCn1c(O)c(N=NC(=O)CNC(=O)c2ccncc2)c2ccccc21 | -12 | 7 | -12 | 67* | -1
Cc1[nH]n(-c2ccccc2)c(=O)c1/C=N/N1C(=O)c2cccc3cccc(c23)C1=O | 5 | 25 | -5 | 74* | 11
COC(=O)c1cc(NCc2ccc3c(c2)OCO3)ccc1N1CCOCC1 | -16 | 2 | -11 | 11 | 20
CCN(CCNCC(O)COCc1ccc(Cl)cc1)c1cccc(C)c1 (stereo not given) | -22 | 40* | -4 | 2 | 19
Cc1cc(NC(=O)CSc2ncc(C(=O)O)n2-c2ccc(F)cc2)no1 | -2 | 2 | 0 | 6 | -3
COc1ccc(-c2sc3cc(OC)c(OC)cc3c2-c2ccc(O)cc2)cc1 | 40 | -1 | -4 | 38* | -4
O=C(Nc1cccc([N+](=O)[O-])c1)c1ccncc1 | 0 | 0 | -7 | 66* | -23
CC1(C(=O)NS(=O)(=O)c2ccccc2)CCN1C(=O)CC1CCCCC1 (stereo not given) | . | 0 | . | . | -6
c1ccc(-c2nc(NCc3cccnc3)c3ccccc3n2)cc1 | 9 | . | -11 | 49* | .
CC(C)c1ccc(NC(=O)Nc2nc(C(N)CCc3ccccc3)cs2)cc1 (stereo not given) | . | 42* | . | . | 33
O=C(Cn1cnc2ccccc21)OCC(=O)N1CCCCC1 | -1 | 2 | -7 | -2 | -10
CCOc1ccccc1NC(=O)C1CCCCN1S(=O)(=O)c1ccc(F)cc1 (stereo not given) | 32 | 3 | -32 | 53* | -8
COC(=O)[C@]12C[C@H](CC(=O)N3CCSCC3)C(=O)N(CCC3=CCCCC3)C1=C[C@H](C(C)(C)C)O[C@@H]2C | . | -2 | . | . | -58
CC1(C(=O)NNC(=O)c2ccc([N+](=O)[O-])cc2)CC1(Br)Br (stereo not given) | -15 | 0 | 3 | 30 | -12
CCOc1ccc(OCCCC(=O)Nc2cc(Cl)ccc2-n2cncn2)cc1 | -1 | 15 | 3 | 1 | 58*
CCN1/C(=C/C(=O)c2ccco2)Sc2ccccc21 | -7 | 17 | -27 | 54 | 2
CC1=C(C(=O)N(C)C)CC(CC(=O)NCCCCc2ccccc2)C(=O)N1Cc1ccc(C(C)(C)C)cc1 (stereo not given) | . | 12 | . | . | -25
SMILES | OX1R antag-1 | TAAR1 ag | CHO parental Ca | OX1R antag-2 | TAAR1 antag
COCCN(C(=O)COC(=O)c1ccccc1NCc1ccco1)c1c(N)n(Cc2ccccc2)c(=O)[nH]c1=O | -8 | 0 | -21 | 42* | -5
N#C/C(=C\c1ccc(Cl)c([N+](=O)[O-])c1)c1ccccn1 | -8 | 2 | -20 | 71* | -15
COc1cc(/C=C2\SC(N)=NC2=O)ccc1O | . | -1 | . | . | 9
Nc1nonc1-n1nnc(C(=O)N/N=C/c2cccc(Cl)c2)c1-c1cccs1 | 4 | 7 | -7 | -2 | 11
COc1ccc(COC(=O)CCNC(=O)c2ccc(Cl)cc2)cc1 | -11 | -2 | -9 | 53* | 1
COC(=O)c1ccc(CNC(=O)COC(=O)/C=C/c2cccc(OC)c2)cc1 | . | 1 | . | . | -21
C[C@@H]1OC(C2CCCCC2)N(C)[C@H]2C[C@H]3c4[nH]c5c(-c6ccccc6)cccc5c4CCN3C(=O)[C@@H]12 (stereo not given in full) | . | 1 | . | . | 34
COc1ccc(Nc2ccncc2[N+](=O)[O-])cc1 | -13 | 3 | 3 | 41* | 13
Cc1c(C(=O)N2CC3(CC(c4cccc(NC(=O)[C@H]5CCC(=O)N5)c4)=NO3)C[C@@H]2C(N)=O)cc([N+](=O)[O-])cc1[N+](=O)[O-] (stereo not given in full) | 2 | 2 | -7 | 58 | 11
Cc1ccc(S(=O)(=O)N2CC3(O)CN(C(=O)OC(C)C)N(C(=O)OC(C)C)CC3(OC(=O)NC3CCCC3)C2)cc1 (stereo not given) | . | 6 | . | . | 49*
O=C(NNC(=O)c1cc(-c2cccnc2)nc2ccccc12)Nc1ccc(Cl)cc1 | 27 | 13 | 59* | 32 | 82*
Cc1n[nH]c(=O)c2c(NC(=O)CSc3nncs3)oc(C)c12 | -9 | 2 | -3 | 48* | -20
COc1cc(C(=O)NNC(=S)NC(=O)c2ccc3c(c2)OCO3)cc(OC)c1OC | -33 | 44* | -13 | 17 | -30
OCc1ccccc1CNCc1ccccc1 | 5 | 7 | 3 | 22 | 0
O=C(O)c1cccc(NC2=C(Cl)C(=O)c3ccccc3C2=O)c1 | . | -1 | . | . | 9
Cc1ccc(O)c(C(=O)c2cc(C#N)c(=O)n(-c3nccs3)c2)c1 | 30 | 51* | 30 | 7 | 48
O=C(N/N=C/c1ccc(OCc2ccccc2)cc1)c1cccs1 | 8 | 30 | -19 | 60* | 8
NC(=O)C1=C[C@@H](c2ccc(C(F)(F)F)cc2)C[C@@H](OCCCCO)O1 | -3 | -1 | -7 | 15 | -3
O=C(O)C1CCCCC1C(=O)NCc1ccccc1 (stereo not given) | -8 | 4 | -1 | 5 | -11
O=C(COC(=O)c1ccc[n+]([O-])c1)Nc1ccccc1OC(F)F | 7 | 3 | -5 | 2 | -12
O=C1C2C3C=CC(C4CC34)C2C(=O)N1/N=C/c1ccc([N+](=O)[O-])o1 (stereo not given) | -11 | 8 | -5 | 57 | 9
CC(=O)Nc1ccc(S(=O)(=O)N(C)CC(=O)Nc2ccc(Br)cc2F)cc1 | -18 | 5 | 67* | 20 | 10
O=C(NCC1CCCN1S(=O)(=O)c1ccccc1)c1cccc(Cl)c1 (stereo not given) | -7 | 2 | -4 | 60* | -9
CC(=O)Nc1cccc(NC(=O)Nc2ccc(C(C)=O)cc2)c1 | -9 | 5 | -13 | 5 | 0

High-throughput results from PubChem BioAssay.
